Assay results reported in ChEMBL document CHEMBL5678799 (Biochem J, 2009).
Each block holds one compound with its values, some of them ahead of it. Active and inactive are the calls of the source. The rule behind the calls is not given here.

Columns and labels:
[1] = target: T1, Mitogen-activated protein kinase; ERK1/ERK2 (Homo sapiens) (UniProt P27361+P28482); experiment: Inhibition of ERK1/2 in serum starved/PMA-stimulated HEK293 cells assessed as reduction in RSK phosphorylation at S380 residues at 200 nM incubated for 30 mins by immunoblot analysis; format: cell-based
[2] = target: T1, Mitogen-activated protein kinase; ERK1/ERK2 (Homo sapiens); experiment: Inhibition of ERK1/2 in serum starved/PMA-stimulated HEK293 cells assessed as reduction in RSK activity at 200 nM using crosstide as substrate incubated for 30 mins in presence of [32P]-ATP by liquid-scintillation counting method; format: cell-based
[3] = target: T1, Mitogen-activated protein kinase; ERK1/ERK2 (Homo sapiens); experiment: Inhibition of ERK1/2 in serum starved/PMA-stimulated HEK293 cells assessed as reduction in RSK phosphorylation at T573 residues at 200 nM incubated for 30 mins by immunoblot analysis; format: cell-based
[4] = target: T1, Mitogen-activated protein kinase; ERK1/ERK2 (Homo sapiens); experiment: Inhibition of ERK1/2 in serum starved/PMA-stimulated HEK293 cells assessed as reduction in RSK phosphorylation at S227 residues at 200 nM incubated for 30 mins by immunoblot analysis; format: cell-based
[5] = target: T1, Mitogen-activated protein kinase; ERK1/ERK2 (Homo sapiens); experiment: Inhibition of ERK1/2 in serum starved/PMA-stimulated HEK293 cells assessed as reduction in ERK1/2 phosphorylation at T202/Y204 residues at 200 nM incubated for 30 mins by immunoblot analysis; format: cell-based
MEF [6] = experiment: Induction of cell cycle arrest in MEF cells assessed as accumulation at G1 phase at 100 nM incubated for 1 to 3 days by propidium iodide staining based flow cytometric analysis (reference value: 21.4 +/- 1.7%); format: toxicity; conditions: mouse, 0.1 µM, time 1-3 day
[7] = target: Serine/threonine-protein kinase mTOR (Homo sapiens) (UniProt P42345); conditions: HeLa, dose 100.0 nM, time 30.0 min
MEF [8] = experiment: Induction of cell cycle arrest in MEF cells assessed as accumulation at G2 phase at 100 nM incubated for 1 to 3 days by propidium iodide staining based flow cytometric analysis (reference value: 15.4 +/- 2.04%); format: toxicity; conditions: mouse, 0.1 µM, time 1-3 day
[9] = target: Serine/threonine-protein kinase mTOR (Mus musculus) (UniProt Q9JLN9); conditions: MEF, dose 100.0 nM, time 30.0 min
MEF [10] = experiment: Induction of cell cycle arrest in MEF cells assessed as accumulation at S phase at 100 nM incubated for 1 to 3 days by propidium iodide staining based flow cytometric analysis (reference value: 61.5 +/- 0.78%); format: toxicity; conditions: mouse, 0.1 µM, time 1-3 day
[11] = target: Serine/threonine-protein kinase mTOR (Homo sapiens) (UniProt P42345); conditions: HEK293, dose 100.0 nM, time 30.0 min
MEF [12] = experiment: Induction of cell cycle arrest in mLST8 knockout MEF cells assessed as accumulation at G1 phase at 100 nM incubated for 1 to 3 days by propidium iodide staining based flow cytometric analysis (reference value: 22.2 +/- 0.59%); format: toxicity; conditions: mouse, 0.1 µM, time 1-3 day
MEF [13] = experiment: Induction of cell cycle arrest in mLST8 knockout MEF cells assessed as accumulation at S phase at 100 nM incubated for 1 to 3 days by propidium iodide staining based flow cytometric analysis (reference value: 59.7 +/- 0.49%); format: toxicity; conditions: mouse, 0.1 µM, time 1-3 day
[14] = target: Serine/threonine-protein kinase mTOR (Homo sapiens) (UniProt P42345); conditions: HEK293, dose 100.0 nM, time 30.0 min; remark: listed apart in the source
[15] = target: Serine/threonine-protein kinase mTOR (Mus musculus) (UniProt Q9JLN9); conditions: MEF, dose 100.0 nM, time 30.0 min; remark: listed apart in the source
[16] = target: Serine/threonine-protein kinase mTOR (Mus musculus) (UniProt Q9JLN9); conditions: MEF, dose 100.0 nM, time 30.0 min; remark: listed apart in the source
[17] = target: Serine/threonine-protein kinase mTOR (Mus musculus) (UniProt Q9JLN9); conditions: MEF, dose 100.0 nM, time 30.0 min; remark: listed apart in the source
MEF [18] = experiment: Induction of cell cycle arrest in mLST8 knockout MEF cells assessed as accumulation at G2 phase at 100 nM incubated for 1 to 3 days by propidium iodide staining based flow cytometric analysis (reference value: 14.1 +/- 0.69%); format: toxicity; conditions: mouse, 0.1 µM, time 1-3 day
[19] = target: Serine/threonine-protein kinase mTOR (Mus musculus) (UniProt Q9JLN9); conditions: MEF, dose 100.0 nM, time 30.0 min; remark: listed apart in the source
HEK293 [20] = experiment: Inhibition of PI3K in IGF1-stimulated HEK293 cells assessed as reduction in IGF1-stimulated PtdIns(3,4,5)P3 production at 2 uM pre incubated for 30 mins followed by IGF1-stimulation for 10 mins; format: cell-based; conditions: Homo sapiens
HeLa = experiment: Inhibition of PI3K/mTOR in human HeLa cells assessed as reduction in NDRG1 phosphorylation incubated ay 1 uM for 30 mins by immunoblot analysis; format: cell-based
Procedure, shortened: (§1)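 HeLa cells or wild-type/knockout MEFs cultured in 10% serum and treated 30 min with inhibitor. Lysed in Tris lysis buffer and extracts immunoblotted with an antibody to NDRG1 phosphorylated at Thr346/356/366. Three experiments.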

MEF [21] = experiment: Inhibition of PI3K in serum starved Rictor knockout MEF cells assessed as reduction IGF1-stimulated AKT phosphorylation at Thr308 residue at 1 uM incubated for 20 mins by immunoblot analysis; format: cell-based; conditions: Mus musculus
Procedure, shortened: (§2)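 Wild-type, Rictor-, mLST8- or Sin1-knockout MEFs serum-deprived, pretreated 30 min with inhibitor, then stimulated with IGF-1 for 20 min. Lysates immunoblotted for Akt Thr308 phosphorylation. Three independent experiments.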

MEF [22] = experiment: Inhibition of PI3K in serum starved MEF cells assessed as reduction IGF1-stimulated AKT phosphorylation at Thr308 residue at 1 uM incubated for 20 mins by immunoblot analysis; format: cell-based; conditions: Mus musculus; procedure, shortened: as §2
MEF [23] = experiment: Inhibition of PI3K in serum starved mLST8 knockout MEF cells assessed as reduction IGF1-stimulated AKT phosphorylation at Thr308 residue at 1 uM incubated for 20 mins by immunoblot analysis; format: cell-based; conditions: Mus musculus; procedure, shortened: as §2
MEF [24] = experiment: Inhibition of PI3K in serum starved sin1 knockout MEF cells assessed as reduction IGF1-stimulated AKT phosphorylation at Thr308 residue at 1 uM incubated for 20 mins by immunoblot analysis; format: cell-based; conditions: Mus musculus; procedure, shortened: as §2
MEF [25] = experiment: Inhibition of PI3K/mTOR in MEF cells assessed as reduction in NDRG1 phosphorylation incubated ay 1 uM for 30 mins by immunoblot analysis; format: cell-based; conditions: Mus musculus; procedure, shortened: as §1
HEK293 [26] = experiment: Inhibition of PI3K in serum starved HEK293 cells expressing GST-tagged-AKT1 S473D mutant assessed as reduction in IGF1-stimulated AKT1 phosphorylation at Thr308 residue at 1 uM incubated for 20 mins by immunoblot analysis; format: cell-based; conditions: Homo sapiens
Procedure, shortened: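 HEK-293 cells transfected with wild-type or S473D GST–Akt1. At 24 h, serum-starved 16 h, pretreated 30 min with inhibitor, then stimulated with IGF-1 for 20 min. Lysates immunoblotted for Thr308 phosphorylation. Three separate experiments.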

T1 sequence (P27361 whole entry, looked up): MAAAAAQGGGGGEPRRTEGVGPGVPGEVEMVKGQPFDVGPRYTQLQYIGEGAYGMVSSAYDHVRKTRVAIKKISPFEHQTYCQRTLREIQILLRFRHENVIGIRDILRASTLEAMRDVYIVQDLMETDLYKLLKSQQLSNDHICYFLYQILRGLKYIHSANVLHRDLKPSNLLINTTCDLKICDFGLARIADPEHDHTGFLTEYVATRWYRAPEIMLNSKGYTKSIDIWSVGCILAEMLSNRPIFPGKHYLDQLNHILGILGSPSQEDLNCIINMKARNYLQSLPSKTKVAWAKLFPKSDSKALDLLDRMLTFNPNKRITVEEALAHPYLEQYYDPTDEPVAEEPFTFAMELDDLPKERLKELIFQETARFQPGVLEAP
T1 sequence (P28482 whole entry, looked up): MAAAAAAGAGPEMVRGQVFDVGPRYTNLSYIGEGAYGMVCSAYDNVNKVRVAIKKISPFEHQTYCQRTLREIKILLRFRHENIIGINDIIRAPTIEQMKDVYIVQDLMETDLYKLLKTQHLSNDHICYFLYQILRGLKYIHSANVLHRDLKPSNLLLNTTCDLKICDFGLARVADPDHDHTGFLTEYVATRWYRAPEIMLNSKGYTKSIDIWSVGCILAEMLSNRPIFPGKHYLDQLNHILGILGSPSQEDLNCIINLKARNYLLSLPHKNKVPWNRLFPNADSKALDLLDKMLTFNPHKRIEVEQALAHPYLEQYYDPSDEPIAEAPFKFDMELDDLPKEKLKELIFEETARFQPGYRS

inhibition [1]: Active | inhibition [2]: Active | inhibition [3]: Active | inhibition [4]: Active | inhibition [5]: Active
SMILES: O=C(NOCC(O)CO)c1ccc(F)c(F)c1Nc1ccc(I)cc1Cl (configuration not stated)

inhibition [7]: inactive | inhibition [9]: Active | inhibition [11]: Active | inhibition [14]: Active | inhibition [15]: inactive | inhibition [16]: Active | inhibition [17]: Active | inhibition [19]: Active
SMILES: CO[C@H]1C[C@@H]2CC[C@@H](C)[C@@](O)(O2)C(=O)C(=O)N2CCCC[C@H]2C(=O)O[C@H]([C@H](C)C[C@@H]2CC[C@@H](O)[C@H](OC)C2)CC(=O)[C@H](C)/C=C(\C)[C@@H](O)[C@@H](OC)C(=O)[C@H](C)C[C@H](C)/C=C/C=C/C=C/1C [SIROLIMUS]
Activity (MEF [6]): 29.8% | Activity (MEF [8]): 11.2% | Activity (MEF [10]): 56.7% | Activity (MEF [12]): 35.8% | Activity (MEF [13]): 46.5% | Activity (MEF [18]): 14.4%

SMILES: Oc1cccc(-c2nc(N3CCOCC3)c3oc4ncccc4c3n2)c1
inhibition (HEK293 [20]): Active | inhibition (HeLa): Active | inhibition (MEF [21]): Active | inhibition (MEF [22]): Active | inhibition (MEF [23]): Active | inhibition (MEF [24]): Active | inhibition (MEF [25]): Active | inhibition (HEK293 [26]): Active
